Marks after values point to notes of the source that are not given here.
Key:
Assay type in all cases: in vivo, human
[1] = Pharmacokinetics of elobixibat; details: for C1max / t1(1/2) / C8max / t8(1/2) / C14max / t14(1/2): geometric mean (CV)
How it was run: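 Once-daily oral dosing before breakfast for 14 days. Plasma was drawn predose and at 0.5–12 h on Days –1, 1, 8 and 14, plus intermittent days to Day 21. Measured by LC–MS/MS (LLOQ 10.0 pg ml–1). Noncompartmental Cmax and AUC(0–t) on log-transformed values. Accumulation ratios were Day 8/Day 1 and Day 14/Day 1. Sex effect was expressed as back-transformed male/female LSM ratio.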

[2] = test system: serum high‐density lipoprotein cholesterol (HDL‐C); test: Serum HDL-C level, M-test
[3] = test system: patients with chronic constipation; test: Bowel functions; details: for proportion of patients with first SBM within 24 h: placebo 40.0%
How it was run: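 Test compound or placebo orally once daily before breakfast for 14 days. Patients recorded the time of each BM (BM, SBM, complete SBM), Bristol Stool Form Scale, straining (five levels), completeness of evacuation and GI symptoms including discomfort (five levels). Bisacodyl suppository rescue was allowed after ≥72 h without BM with symptoms. Descriptive statistics were used.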

[4] = test system: patients with chronic constipation; test: Adverse events, S-test
How it was run: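 Crossover study with patients randomized 5:1 to test compound (2.5–20 mg) or placebo. Single oral dose on Day 1, taken 15 min before breakfast or without breakfast, then 6-day washout. The alternative regimen was given on Day 8, followed by 5-day observation. Inpatient Day –2 to Day 14. AE type, severity and incidence recorded with vital signs, ECG and laboratory tests. Dose trend by Cochran–Armitage test.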

QTcF intervals = test: ECG QTcF evaluation; details: S-test and M-test, 2.5-20 mg
How it was run: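 12-lead surface ECG in both single- and 14-day dosing tests. QT was Fridericia-corrected by experienced central-laboratory readers. ΔQTcF from baseline was calculated at each time point, and ΔΔQTcF versus placebo was estimated with 90% CI. Categorical counts: absolute QTcF >450, >480 and >500 ms; ΔQTcF >30 and >60 ms.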

[5] = Day 1, 2.5 mg once daily before breakfast
[6] = Day 1, 5 mg once daily before breakfast
[7] = Day 1, 10 mg once daily before breakfast
[8] = Day 1, 15 mg once daily before breakfast
[9] = Day 1, 20 mg once daily before breakfast
[10] = Day 8, 2.5 mg once daily before breakfast
[11] = Day 8, 5 mg once daily before breakfast
[12] = Day 8, 10 mg once daily before breakfast
[13] = Day 8, 15 mg once daily before breakfast
[14] = Day 8, 20 mg once daily before breakfast
[15] = Day 14, 2.5 mg once daily before breakfast
[16] = Day 14, 5 mg once daily before breakfast
[17] = Day 14, 10 mg once daily before breakfast
[18] = Day 14, 15 mg once daily before breakfast
[19] = Day 14, 20 mg once daily before breakfast
[20] = M-test Day 8, linear mixed effect model
[21] = M-test Day 14, linear mixed effect model
[22] = single dose 2.5 mg, before breakfast (group n=10)
[23] = single dose 2.5 mg, no breakfast (group n=10)
[24] = single dose 5 mg, before breakfast (group n=10)
[25] = single dose 5 mg, no breakfast (group n=10)
[26] = single dose 10 mg, before breakfast (group n=10)
[27] = single dose 10 mg, no breakfast (group n=10)
[28] = single dose 15 mg, before breakfast (group n=10)
[29] = single dose 15 mg, no breakfast (group n=10)
[30] = single dose 20 mg, before breakfast (group n=10)
[31] = single dose 20 mg, no breakfast (group n=9)

CCCCC1(CCCC)CN(c2ccccc2)c2cc(SC)c(OCC(=O)N[C@@H](C(=O)NCC(=O)O)c3ccccc3)cc2S(=O)(=O)C1 [elobixibat]
drug accumulation on multiple administration ([1]; 5 and 15 mg day^–1 dosages (Discussion)): slight accumulation | C1max [1, 5]: 98.69 (56.9) pg ml^–1 | t1(1/2) [1, 5]: 1.89 (40.9) ^a h | C1max [1, 6]: 164.83 (54.7) pg ml^–1 | t1(1/2) [1, 6]: 2.41 (32.7) h | C1max [1, 7]: 284.67 (39.6) ^a pg ml^–1 | t1(1/2) [1, 7]: 2.69 (30.7) ^a h | C1max [1, 8]: 468.71 (63.7) pg ml^–1 | t1(1/2) [1, 8]: 3.28 (75.7) h | C1max [1, 9]: 932.04 (76.3) pg ml^–1 | t1(1/2) [1, 9]: 3.14 (62.4) h | C8max [1, 10]: 99.39 (63.6) pg ml^–1 | t8(1/2) [1, 10]: 2.42 (31.2) h | C8max [1, 11]: 139.45 (50.7) pg ml^–1 | t8(1/2) [1, 11]: 3.29 (68.9) h | C8max [1, 12]: 283.84 (17.9) pg ml^–1 | t8(1/2) [1, 12]: 4.96 (64.1) h | C8max [1, 13]: 388.55 (82.0) pg ml^–1 | t8(1/2) [1, 13]: 4.62 (58.2) h | C8max [1, 14]: 581.32 (53.6) pg ml^–1 | t8(1/2) [1, 14]: 5.16 (45.2) h | C14max [1, 15]: 82.66 (50.4) pg ml^–1 | t14(1/2) [1, 15]: 2.34 (50.8) ^a h | C14max [1, 16]: 165.57 (35.0) pg ml^–1 | t14(1/2) [1, 16]: 3.73 (61.0) h | C14max [1, 17]: 236.11 (34.4) pg ml^–1 | t14(1/2) [1, 17]: 6.19 (146.0) h | C14max [1, 18]: 383.19 (73.5) pg ml^–1 | t14(1/2) [1, 18]: 5.68 (74.9) h | C14max [1, 19]: 953.18 (53.6) pg ml^–1 | t14(1/2) [1, 19]: 7.23 (37.5) h | AUC8(0–t), back transformed LSM ratio male/female [1, 20]: 0.9947 | C8max, back transformed LSM ratio male/female [1, 20]: 0.8416 | AUC14(0–t), back transformed LSM ratio male/female [1, 21]: 0.9863 | C14max, back transformed LSM ratio male/female [1, 21]: 0.9675 | drug accumulation from Cmax (Rac) ([1]; all dosage groups, 90% CIs of Rac included 1.000): No drug accumulation | time to steady state of plasma concentration ([1]; multiple administration once daily): ≤ 8 days | HDL‐C levels, trend [2]: no clear trend | proportion of patients with first SBM within 24 h ([3]; 2.5 mg day^–1 (10/10)): 100% | proportion of patients with first SBM within 24 h ([3]; 5 mg day^–1 (10/10)): 100% | proportion of patients with first SBM within 24 h ([3]; 10 mg day^–1 (9/9)): 100% | proportion of patients with first SBM within 24 h ([3]; 15 mg day^–1 (8/9)): 88.9% | proportion of patients with first SBM within 24 h ([3]; 20 mg day^–1 (10/10)): 100% | patients reporting worse abdominal discomfort ([3]; 20 mg day^–1 group): 40% | patients reporting improvement of abdominal discomfort ([3]; 5 and 10 mg day^–1 groups): Nearly half | time to the first SBM compared with placebo ([3]; M-test): evidently shorter | changes in SBM frequency from baseline (Week –1) ([3]; M-test Weeks 1 and 2): dose‐dependent increases | AEs associated with gastrointestinal disorders, % of patients [4, 22]: (40.0) % | AEs associated with gastrointestinal disorders, n of patients [4, 22]: 4 | Any AEs, % of patients [4, 22]: (40.0) % | Any AEs, n of patients [4, 22]: 4 | abdominal distention, % of patients [4, 22]: (20.0) % | abdominal distention, n of patients [4, 22]: 2 | abdominal pain lower, % of patients [4, 22]: (20.0) % | abdominal pain lower, n of patients [4, 22]: 2 | diarrhoea, n of patients [4, 22]: 0 | AEs associated with gastrointestinal disorders, % of patients [4, 23]: (20.0) % | AEs associated with gastrointestinal disorders, n of patients [4, 23]: 2 | Any AEs, % of patients [4, 23]: (40.0) % | Any AEs, n of patients [4, 23]: 4 | abdominal distention, n of patients [4, 23]: 0 | abdominal pain lower, % of patients [4, 23]: (10.0) % | abdominal pain lower, n of patients [4, 23]: 1 | diarrhoea, n of patients [4, 23]: 0 | AEs associated with gastrointestinal disorders, % of patients [4, 24]: (80.0) % | AEs associated with gastrointestinal disorders, n of patients [4, 24]: 8 | Any AEs, % of patients [4, 24]: (80.0) % | Any AEs, n of patients [4, 24]: 8 | abdominal distention, n of patients [4, 24]: 0 | abdominal pain lower, % of patients [4, 24]: (40.0) % | abdominal pain lower, n of patients [4, 24]: 4 | diarrhoea, % of patients [4, 24]: (40.0) % | diarrhoea, n of patients [4, 24]: 4 | AEs associated with gastrointestinal disorders, % of patients [4, 25]: (50.0) % | AEs associated with gastrointestinal disorders, n of patients [4, 25]: 5 | Any AEs, % of patients [4, 25]: (50.0) % | Any AEs, n of patients [4, 25]: 5 | abdominal distention, % of patients [4, 25]: (20.0) % | abdominal distention, n of patients [4, 25]: 2 | abdominal pain lower, % of patients [4, 25]: (20.0) % | abdominal pain lower, n of patients [4, 25]: 2 | diarrhoea, % of patients [4, 25]: (30.0) % | diarrhoea, n of patients [4, 25]: 3 | AEs associated with gastrointestinal disorders, % of patients [4, 26]: (10.0) % | AEs associated with gastrointestinal disorders, n of patients [4, 26]: 1 | Any AEs, % of patients [4, 26]: (20.0) % | Any AEs, n of patients [4, 26]: 2 | abdominal distention, n of patients [4, 26]: 0 | abdominal pain lower, % of patients [4, 26]: (10.0) % | abdominal pain lower, n of patients [4, 26]: 1 | diarrhoea, n of patients [4, 26]: 0 | AEs associated with gastrointestinal disorders, % of patients [4, 27]: (10.0) % | AEs associated with gastrointestinal disorders, n of patients [4, 27]: 1 | Any AEs, % of patients [4, 27]: (30.0) % | Any AEs, n of patients [4, 27]: 3 | abdominal distention, n of patients [4, 27]: 0 | abdominal pain lower, % of patients [4, 27]: (10.0) % | abdominal pain lower, n of patients [4, 27]: 1 | diarrhoea, n of patients [4, 27]: 0 | AEs associated with gastrointestinal disorders, % of patients [4, 28]: (60.0) % | AEs associated with gastrointestinal disorders, n of patients [4, 28]: 6 | Any AEs, % of patients [4, 28]: (60.0) % | Any AEs, n of patients [4, 28]: 6 | abdominal distention, % of patients [4, 28]: (10.0) % | abdominal distention, n of patients [4, 28]: 1 | abdominal pain lower, % of patients [4, 28]: (10.0) % | abdominal pain lower, n of patients [4, 28]: 1 | diarrhoea, % of patients [4, 28]: (50.0) % | diarrhoea, n of patients [4, 28]: 5 | AEs associated with gastrointestinal disorders, % of patients [4, 29]: (100.0) % | AEs associated with gastrointestinal disorders, n of patients [4, 29]: 10 | Any AEs, % of patients [4, 29]: (100.0) % | Any AEs, n of patients [4, 29]: 10 | abdominal distention, % of patients [4, 29]: (20.0) % | abdominal distention, n of patients [4, 29]: 2 | abdominal pain lower, % of patients [4, 29]: (30.0) % | abdominal pain lower, n of patients [4, 29]: 3 | diarrhoea, % of patients [4, 29]: (70.0) % | diarrhoea, n of patients [4, 29]: 7 | AEs associated with gastrointestinal disorders, % of patients [4, 30]: (30.0) % | AEs associated with gastrointestinal disorders, n of patients [4, 30]: 3 | Any AEs, % of patients [4, 30]: (40.0) % | Any AEs, n of patients [4, 30]: 4 | abdominal distention, % of patients [4, 30]: (20.0) % | abdominal distention, n of patients [4, 30]: 2 | abdominal pain lower, % of patients [4, 30]: (10.0) % | abdominal pain lower, n of patients [4, 30]: 1 | diarrhoea, n of patients [4, 30]: 0 | AEs associated with gastrointestinal disorders, % of patients [4, 31]: (11.1) % | AEs associated with gastrointestinal disorders, n of patients [4, 31]: 1 | Any AEs, % of patients [4, 31]: (44.4) % | Any AEs, n of patients [4, 31]: 4 | abdominal distention, % of patients [4, 31]: (11.1) % | abdominal distention, n of patients [4, 31]: 1 | abdominal pain lower, n of patients [4, 31]: 0 | diarrhoea, n of patients [4, 31]: 0 | QTcF prolongation (>450 ms), categorical analysis (QTcF intervals): no QTcF prolongation

Source: paper PMC6138487 (British Journal of Clinical Pharmacology, 2018)
